Key:
Mus musculus [1] = organism: Mus musculus; test: The compound was tested for Anticonvulsant activity against Pentylenetetrazole (PTZ) induced seizures in Swiss mice; type: functional
How it was run: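 Male Swiss mice (20–26 g, 42–48 days) pretreated ip with the compound in 30% DMSO/70% saline, then 45 min later PTZ 85 mg/kg (CD97) sc. Observed for 30 min; protection was absence of clonic spasms lasting at least 5 s. ED50 by Litchfield–Wilcoxon, at least 32 animals.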

Mus musculus [2] = organism: Mus musculus; test: The compound was tested for Anticonvulsant activity against audiogenic seizures in DBA/2 mice in tonic phase; type: functional
How it was run: (§1)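 Male DBA/2 mice (8–12 g, 22–25 days), groups of 10 per dose, given the compound ip in 30% DMSO/70% saline at doses within 3.3–200 µmol/kg. Sound stimulation 30 min later; latency and incidence of seizure phases scored. ED50 per phase by Litchfield–Wilcoxon, at least 32 animals per value.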

Mus musculus [3] = organism: Mus musculus; test: The compound was tested for Anticonvulsant activity against maximal electroshock (MES) induced seizures in Swiss mice.; type: functional
How it was run: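 Swiss mice given the compound ip in 30% DMSO/70% saline, then 45 min later ear-clip electroshock (50 mA, 20 ms pulses, 35 Hz, 400 ms). Protection was abolition of tonic hindlimb extension. Four to five doses, 8–10 mice each; ED50 by Litchfield–Wilcoxon.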

Mus musculus [4] = organism: Mus musculus; test: The compound was tested for locomotor deficit (rotarod test) in Swiss mice.
[5] = Relative lipophilicity of the compound; type: physicochemical; details: reversed-phase TLC, acetone/water 2:1
How it was run: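 Reversed-phase TLC on plates dried at 105 °C for 1 h. Mobile phase acetone/water 2:1 (v/v). Compound in CHCl3 (3 mg/mL), 1 µL spotted. Five runs, each with a different placement on the plate. Mean Rf converted by Rm = log[(1/Rf) − 1]; higher Rm means higher lipophilicity.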

Mus musculus [6] = organism: Mus musculus; test: The compound was tested for Anticonvulsant activity against audiogenic seizures in DBA/2 mice in clonic phase; type: functional; how it was run: as §1
Mus musculus [7] = test: The compound was tested for Anticonvulsant activity against audiogenic seizures in DBA/2 mice in clonic phase. 30 min after ip administration.; type: functional; details: 0.5 h
How it was run: (§2)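 Time course in male DBA/2 mice (8–12 g, 22–25 days) after ip dosing in 30% DMSO/70% saline, with auditory stimulation at the stated time after injection. Groups of 10 mice per time point; clonic-phase ED50 (95% confidence limits) by Litchfield–Wilcoxon, at least 32 animals per value.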

Mus musculus [8] = test: The compound was tested for Anticonvulsant activity against audiogenic seizures in DBA/2 mice in clonic phase. 90 min after ip administration.; type: functional; details: 1.5 h; how it was run: as §2
Mus musculus [9] = test: The compound was tested for Anticonvulsant activity against audiogenic seizures in DBA/2 mice in clonic phase. 45 min after ip administration.; type: functional; details: 0.75 h; how it was run: as §2
Mus musculus [10] = test: The compound was tested for Anticonvulsant activity against audiogenic seizures in DBA/2 mice in clonic phase. 60 min after ip administration.; type: functional; details: 1 h; how it was run: as §2
Mus musculus [11] = test: The compound was tested for Anticonvulsant activity against audiogenic seizures in DBA/2 mice in clonic phase. 15 min after ip administration.; type: functional; details: 0.25 h; how it was run: as §2
Mus musculus [12] = organism: Mus musculus; test: The compound was tested for Anticonvulsant activity against KA induced seizures in DBA/2 mice.; type: functional
Mus musculus [13] = organism: Mus musculus; test: The compound was tested for Anticonvulsant activity against audiogenic seizures in DBA/2 mice after pretreatment with Aniracetam in clonic phase; type: functional
How it was run: (§3)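 Male DBA/2 mice (8–12 g, 22–25 days) given aniracetam 50 nmol icv 30 min before the ip compound (30% DMSO/saline), i.e. 60 min before auditory stimulation. Clonic or tonic phase incidence scored; ED50 by Litchfield–Wilcoxon, at least 32 animals.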

Mus musculus [14] = organism: Mus musculus; test: The compound was tested for Anticonvulsant activity against AMPA induced seizures in DBA/2 mice clonic phase.; type: functional
Mus musculus [15] = organism: Mus musculus; test: The compound was tested for Anticonvulsant activity against AMPA induced seizures in DBA/2 mice in tonic phase; type: functional
Mus musculus [16] = test: The compound was tested for Anticonvulsant activity against audiogenic seizures in DBA/2 mice in clonic phase. 120 min after ip administration.; type: functional; details: 2 h; how it was run: as §2
Mus musculus [17] = organism: Mus musculus; test: The compound was tested for Anticonvulsant activity against audiogenic seizures in DBA/2 mice after pretreatment with Aniracetam in tonic phase.; type: functional; how it was run: as §3

| Compound | ED50 (Mus musculus [1]) [µmol/kg] | ED50 (Mus musculus [2]) [µmol/kg] | ED50 (Mus musculus [3]) [µmol/kg] | TD50 (Mus musculus [4]) [µM/kg] | Rm [5] | ED50 (Mus musculus [6]) [µmol/kg] | ED50 (Mus musculus [7]) [µmol/kg] | ED50 (Mus musculus [8]) [µmol/kg] | ED50 (Mus musculus [9]) [µmol/kg] | ED50 (Mus musculus [10]) [µmol/kg] | ED50 (Mus musculus [11]) [µmol/kg] | ED50 (Mus musculus [12]) [µmol/kg] | ED50 (Mus musculus [13]) [µmol/kg] | ED50 (Mus musculus [14]) [µmol/kg] | ED50 (Mus musculus [15]) [µmol/kg] | ED50 (Mus musculus [16]) [µmol/kg] | ED50 (Mus musculus [17]) [µmol/kg] |
| --- | --- | --- | --- | --- | --- | --- | --- | --- | --- | --- | --- | --- | --- | --- | --- | --- | --- |
| CCCNC(=O)N1N=C(c2ccc(N)cc2)c2cc3c(cc2CC1=O)OCO3 | > 100 | 49.2 | 76.5 | 182 | -0.25 | 69.4 |  |  |  |  |  |  |  |  |  |  |  |
| Nc1ccc(C2=NN=C(S)Cc3cc4c(cc32)OCO4)cc1 | 25.2 | 5.09 | 9.79 | 39.8 | -0.269 | 11.8 | 11.8 | 45 | 13.4 | 19.6 | 5.9 | 15.6 | 31.4 | 15.6 | 11.5 | > 50 | 16.3 |
| CCNC(=O)N1N=C(c2cccc(N)c2)c2cc3c(cc2CC1=O)OCO3 | 90.7 | 32.1 | 60.2 | 126 | -0.323 | 44.9 |  |  |  |  |  |  |  |  |  |  |  |
| Nc1ccc(C2=NNC(=O)Cc3cc4c(cc32)OCO4)cc1 | 71.8 | 10.9 | 32.1 | 99.1 | -0.552 | 15.4 | 15.4 | > 50 | 18.7 | 21.3 | 7.55 | 19.6 | 62.6 | 37.9 | 28.5 | > 50 | 39.6 |
| SC1=NN=C(c2ccccc2)c2cc3c(cc2C1)OCO3 | 80.3 | 18.8 | 37.8 | 97.1 | -0.185 | 23.8 | 23.8 |  |  |  |  |  |  |  |  |  |  |
| CNC(=O)N1N=C(c2cccc(N)c2)c2cc3c(cc2CC1=O)OCO3 | 19.6 | 11.2 | 21.4 | 48.9 | -0.441 | 13.6 | 13.6 |  |  |  |  |  |  |  |  |  |  |
| CCCNC(=O)N1N=C(c2cccc(N)c2)c2cc3c(cc2CC1=O)OCO3 | > 100 | 63.8 | > 100 | >100 | -0.181 | 85.3 |  |  |  |  |  |  |  |  |  |  |  |
| Nc1cccc(C2=NN=C(S)Cc3cc4c(cc32)OCO4)c1 | 40.2 | 8.88 | 30.9 | 53.7 | -0.213 | 16.7 | 16.7 | 45.2 | 15.2 | 22.4 | 32.6 | 18.6 | 65.2 | 32.8 | 26.2 | > 50 | 85.9 |
| CCCCNC(=O)N1N=C(c2ccc(N)cc2)c2cc3c(cc2CC1=O)OCO3 | > 100 | 32.6 | 79.7 | 108 | -0.11 | 38.7 |  |  |  |  |  |  |  |  |  |  |  |
| CCNC(=O)N1N=C(c2ccc(N)cc2)c2cc3c(cc2CC1=O)OCO3 | 68.2 | 23.8 | 52.5 | 134 | -0.368 | 35 |  |  |  |  |  |  |  |  |  |  |  |
| CCCCNC(=O)N1N=C(c2cccc(N)c2)c2cc3c(cc2CC1=O)OCO3 | 36.4 | 12.7 | 26.6 | 56.2 | -0.075 | 18.1 |  |  |  |  |  |  |  |  |  |  |  |
| CNC(=O)N1N=C(c2ccc(N)cc2)c2cc3c(cc2CC1=O)OCO3 | 16.3 | 8.7 | 18.6 | 48.6 | -0.459 | 12.4 | 12.4 | 19.4 | 12.1 | 13 | 14.3 | 8.61 | 33.9 | 18.6 | 10.3 | 40.8 | 31 |
| O=C1Cc2cc3c(cc2C(c2ccccc2)=NN1)OCO3 | 78 | 40.6 | 42.6 | 159 | -0.215 | 43.3 | 43.3 |  |  |  |  |  |  |  |  |  |  |
| Nc1cccc(C2=NNC(=O)Cc3cc4c(cc32)OCO4)c1 | 40.5 | 12.7 | 19.3 | 101 | -0.484 | 18 | 18 | 47.1 | 19.1 | 26.3 | > 50 | 23.2 | 55 | 29.2 | 23.8 | > 50 | 40.6 |
| CC1=NN=C(c2ccc(N)cc2)c2cc3c(cc2C1)OCO3 [GYKI-52466] |  |  |  | 76.1 | -0.404 |  |  | > 50 | 37.2 |  | 10.8 | 27.8 |  |  |  | > 50 |  |

Source: ChEMBL document CHEMBL1132452, “Synthesis and anticonvulsant activity of novel and potent 2,3-benzodiazepine AMPA/kainate receptor antagonists” (J Med Chem, 1999)
